High-throughput results: PubChem BioAssay, Sanford-Burnham Center for Chemical Genomics
PPC-1+TRAIL kill: compounds killing PPC-1 cancer cells with TRAIL present (potentiator screen, no TRAIL-free arm); PPC-1 cells + TRAIL, ATPLite viability luminescence; cell killing (% activity), % at 4 µM or 5 µM; hit rate 0.41% among 220,000; AID 1443;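 active = cell killing above 50% in the first pass at 4 µM, then a duplicate retest at 5 µM averaging 50% or more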;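 note: plate controls were cells with TRAIL plus DMSO for no effect and medium-only wells lacking cells for full effect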
FLuc inh counter: counter-screen for luciferase assay inhibitors: firefly luciferase inhibition; P08659; ATPLite firefly luciferase biochemical luminescence, 10 min; inhibition, % at 10 µM; hit rate 1.5% among 200,000; AID 1006;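 active = inhibition above about 50% when tested at 10 µM, limit read from the data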
Target sequence (P08659 whole entry, looked up): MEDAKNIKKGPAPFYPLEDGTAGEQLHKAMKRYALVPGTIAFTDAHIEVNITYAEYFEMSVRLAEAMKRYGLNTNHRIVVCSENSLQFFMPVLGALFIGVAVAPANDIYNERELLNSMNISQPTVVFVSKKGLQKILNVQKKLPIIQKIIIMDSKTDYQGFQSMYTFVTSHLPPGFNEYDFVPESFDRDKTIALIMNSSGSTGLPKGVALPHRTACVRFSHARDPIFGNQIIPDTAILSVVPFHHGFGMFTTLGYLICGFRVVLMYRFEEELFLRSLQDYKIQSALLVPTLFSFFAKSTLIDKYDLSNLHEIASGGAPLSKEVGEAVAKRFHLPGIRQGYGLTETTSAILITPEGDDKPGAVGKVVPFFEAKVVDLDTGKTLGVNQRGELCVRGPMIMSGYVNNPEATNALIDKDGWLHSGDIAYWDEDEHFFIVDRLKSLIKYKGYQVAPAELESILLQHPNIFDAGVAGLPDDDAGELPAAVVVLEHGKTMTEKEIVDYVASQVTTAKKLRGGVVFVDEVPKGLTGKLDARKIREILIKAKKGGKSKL
TRAIL sens C8: sensitizes caspase-8 expressing cells to TRAIL | NB7+C8 cells + TRAIL, ATPlite viability luminescence | inhibition (viability loss, TRAIL sensitization), % at 10 µM | hit rate 1% among 360,000 | AID 624354;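 active = compounds causing at least 50% loss of cell viability in the single-dose screen, relative to plate controls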
FLuc act counter: firefly luciferase counter-screen for stimulation assays; ATPlite luciferase biochemical, luminescence, 10 min; 0 = ATP-free wells, 1 = DMSO control; activation factor at 10 µM; 200,000 tested, under 10 active; P08659; AID 1027;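 active = luciferase activation factor, scaled between plate controls, of at least 2 with compound at 10 µM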
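System: cell-free luciferase reagent; medium: PBS as buffer for the ATP substrate; doses: test compounds dosed from 2 mM stocks in 100% DMSO; incubation: 10 min, room temperature; measured by: luminescence from luciferase reaction; read-out: luciferase activation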
* = called active by the depositor; . = no result shown. In the library only some 1.5% were active in any assay of this set; here they are far more common.

SMILES	PPC-1+TRAIL kill	FLuc inh counter	TRAIL sens C8	FLuc act counter
CC(=O)N1N=C(c2cccc([N+](=O)[O-])c2)OC1(C)c1cccs1 (centres undefined)	.	.	-15	.
COc1ccc(Cc2nn3c(-c4cc(OC)c(OC)c(OC)c4)nnc3s2)cc1	18	-8	-9	1.1
O=C(NC(=S)Nc1nc2ccc(F)cc2s1)c1ccco1	40	86*	86*	0.1
Nc1nc(N)c2cc([N+](=O)[O-])ccc2n1	.	.	-16	.
CCCN1C=CC(=C/C=C(\C#N)C(=O)OCC)C=C1	31	58*	.	0.4
COC(=O)c1cc2c(n1S(=O)(=O)c1ccc(C)cc1)C(=O)C(=O)c1[nH]cc(C(=O)OCc3ccccc3)c1-2	.	.	93*	.
Nc1cc2c3c(cccc3c1)C(=O)N(CCN1CCCC1)C2=O	14	.	25	.
NC(N)=Nc1ccc(C=C2C=Cc3ccccc32)cc1	.	.	87*	.
COc1ccc2nc(-c3ccccc3)[nH]c2c1	44	74*	51*	0.3
COc1ccc(/C(N)=N/OC(=O)c2c(-c3ccccc3Cl)noc2C)cc1OC	.	.	93*	.
NCC(=O)NCC(=O)NC1(C(=O)O)CCCC1	.	.	16	.
COc1ccccc1NC(=O)COC(=O)c1c[nH]c2ccccc12	.	.	3	.
Oc1ccc(/C=C/c2cc(O)cc(O)c2)cc1	32	80*	39	0.2
O=C(Nc1ccc(O)cc1)c1ccc(NC(=O)c2cccs2)cc1	.	.	66*	.
N#CC(C#N)=C/C(C#N)=C(/N)N1CCN(c2ccc(Cl)cc2)CC1	2	-4	-3	1
CCc1sc(C(=O)NC(C)C2CCCO2)cc1Br (centres undefined)	.	.	-1	.
Cc1nnc(NC(=O)c2ccc(S(=O)(=O)C(F)F)cc2)s1	26	.	50*	.
CC(C)C(NS(=O)(=O)c1ccc2c(c1)Cc1cc(S(=O)(=O)NC(C(=O)O)C(C)C)ccc1-2)C(=O)O (centres undefined)	.	.	-24	.
COc1ccc(-c2ccc3sc4ccccc4c(=O)c3c2)cn1	.	.	66*	.
CN(C)c1ccc(C(=O)/C=C/c2ccccc2)cc1	8	78*	18	0.2
O=C(/C=C/c1ccccc1Cl)N(c1ccccn1)C1CCCCC1	9	-1	1	1
CN1C(=O)C(O)(CC(=O)c2cccnc2)c2ccccc21 (centres undefined)	-6	-4	-12	1
COc1ccc(NS(=O)(=O)c2cccc(C(=O)N/N=C/c3c(F)c(F)c(F)c(F)c3F)c2)cc1	.	.	66*	.
Nc1c(-c2ccccc2)cnn1-c1ccccc1	.	.	54*	.
COc1ccc(-c2nc(-c3ccc(NC(=O)c4ccncc4)cc3)no2)cc1OC	7	-8	66*	1.1
SMILES	PPC-1+TRAIL kill	FLuc inh counter	TRAIL sens C8	FLuc act counter
O=C1N/C(=N\N=C\c2ccc3ncccc3c2)SC1Cc1ccc(SC(F)F)cc1 (centres undefined)	14	61*	27	0.4
C#CC(=O)N(c1cccc(OC)c1)C(C(=O)NC1CCCC1)c1cccs1 (centres undefined)	94*	-1	96*	1
O=C(/C=C/c1cccs1)Nc1cccc(NC(=O)/C=C/c2cccs2)n1	28	60*	73*	0.4
Cc1nc(N)nc(N)c1-c1ccc(Cl)c(Cl)c1	.	.	82*	.
COc1ccc(S(=O)(=O)Nc2ccc3c(c2)CC(=O)N([C@@H](C)CO)C[C@H](C)[C@@H](CN(C)S(=O)(=O)c2ccc(F)cc2)O3)cc1	.	.	-9	.
Cc1cc(C(=O)Nc2ccc3c(c2)OCCO3)c2ccccc2n1	-4	-5	-13	1.1
CSc1nnc(NC(=O)c2nc(S(=O)(=O)Cc3cccc(C)c3)ncc2Cl)s1	.	.	84*	.
O=C(CCc1ccccc1Cl)NC1CCCN(c2ccc(C(F)(F)F)cn2)C1 (centres undefined)	.	.	8	.
COc1cccc(NC(=O)c2ccccc2-c2ccccc2)c1	-2	-2	-7	1
CCN1/C(=C/c2ccc3cc(C)ccc3[n+]2CC)Sc2ccccc21	66*	-1	32	1
CCCc1c(C(=O)N/N=C(\C)c2cc(C)sc2C)nnn1-c1nonc1N	.	.	16	.
CC(C)NCCCCOc1ccccc1-c1ccccc1	19	-9	.	1.1
Cc1noc(-c2ccc(Cl)cc2)c1C(=O)O/N=C(\N)c1ccc(C(C)(C)C)cc1	10	.	94*	.
Nc1nc(NC(=O)CCCC(=O)O)nn1-c1ccccc1	-10	-8	9	1.1
O=C(c1ccncc1)N1CCN(S(=O)(=O)c2ccc3ccccc3c2)CC1	.	.	3	.
O=C(NC1CCCCCC1)c1cc2ccccc2oc1=O	.	.	12	.
